The list is not random: actives were taken first. Their share in the collection is about 1.3%.
PfGluPho inh – PfG6PD (Plasmodium falciparum) enzyme inhibition; PfGluPho enzyme, NADPH resazurin-diaphorase fluorescence; inhibition, % at 20 µM; 350,000 tested, 0.78% active;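 active = inhibition reaching at least a set limit at 20 µM in the primary screen, cut at about 59% in these data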;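 also: 0% = DMSO wells with substrate and 100% = DMSO wells lacking glucose-6-phosphate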
Diaph inh CS – inhibits diaphorase or chemically oxidizes, flagging diaphorase assay artifacts; inhibition, % at 20 µM; 190,000 tested, 0.69% active; AID 1217; diaphorase resazurin-to-resorufin fluorescence, NADH, 16 min; bacterial (C. kluyveri) enzyme, not human;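 active = primary screen inhibition at 20 µM above a set limit, cut at about 50% in these data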;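 also: plate controls were DMSO with full reaction for no effect and wells lacking NADH for full effect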
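System: Diaphorase enzyme from Clostridium kluyveri | Amount: Enzyme working solution with 0.14 U/mL diaphorase | Benchmarks: No-NADH positive control and DMSO neutral control | Signal: Fluorescence of resorufin formed from resazurin, Ex 544/Em 590 nm | Schedule: 16-min room-temperature incubation before reading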
G6PDH counter – L. mesenteroides G6PDH inhibition counter-screen. Purified L. mesenteroides G6PDH, diaphorase/resazurin coupled fluorescence, 45 min. 200,000 tested, 0.12% active. AID 1020. inhibition, % at 5 µM; in the data active = inhibition above about 50%
Diaph act CS – counter-screen for diaphorase-based assays: diaphorase activators and chemical reducers | Diaphorase/resazurin coupled assay, resorufin fluorescence, 16 min; hits give high values; 1 = vehicle wells, 0 = NADH-free wells | activation factor at 20 µM | 190,000 tested, 0.005% active;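 active = diaphorase activity raised at least twofold by the compound at 20 µM; inactive = activation factor below 2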
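Material: bacterial diaphorase enzyme (C. kluyveri); amount: enzyme 0.07 U/mL final; reagent: NADH substrate 0.114 mM plus resazurin dye 0.1 mM, final; doses: single compound dose of 20 µM, 1% DMSO final; timing: 16 min enzyme reaction, ambient temperature; measured by: fluorescence of resorufin, 544 nm excitation, 590 nm emission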
HKDC1 inh – inhibitors of human hexokinase HKDC1 | recombinant HKDC1, G6PDH/diaphorase resazurin coupled fluorescence | Q2TB90 | 340,000 tested, 0.16% active | AID 493160 | inhibition, % at 20 µM;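 active = inhibition above about 35% when tested at 20 µM, limit read from the data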;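 also: plate controls were DMSO wells with enzyme for no effect and DMSO wells lacking enzyme for full effect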
Target sequence (Q2TB90 whole entry, looked up): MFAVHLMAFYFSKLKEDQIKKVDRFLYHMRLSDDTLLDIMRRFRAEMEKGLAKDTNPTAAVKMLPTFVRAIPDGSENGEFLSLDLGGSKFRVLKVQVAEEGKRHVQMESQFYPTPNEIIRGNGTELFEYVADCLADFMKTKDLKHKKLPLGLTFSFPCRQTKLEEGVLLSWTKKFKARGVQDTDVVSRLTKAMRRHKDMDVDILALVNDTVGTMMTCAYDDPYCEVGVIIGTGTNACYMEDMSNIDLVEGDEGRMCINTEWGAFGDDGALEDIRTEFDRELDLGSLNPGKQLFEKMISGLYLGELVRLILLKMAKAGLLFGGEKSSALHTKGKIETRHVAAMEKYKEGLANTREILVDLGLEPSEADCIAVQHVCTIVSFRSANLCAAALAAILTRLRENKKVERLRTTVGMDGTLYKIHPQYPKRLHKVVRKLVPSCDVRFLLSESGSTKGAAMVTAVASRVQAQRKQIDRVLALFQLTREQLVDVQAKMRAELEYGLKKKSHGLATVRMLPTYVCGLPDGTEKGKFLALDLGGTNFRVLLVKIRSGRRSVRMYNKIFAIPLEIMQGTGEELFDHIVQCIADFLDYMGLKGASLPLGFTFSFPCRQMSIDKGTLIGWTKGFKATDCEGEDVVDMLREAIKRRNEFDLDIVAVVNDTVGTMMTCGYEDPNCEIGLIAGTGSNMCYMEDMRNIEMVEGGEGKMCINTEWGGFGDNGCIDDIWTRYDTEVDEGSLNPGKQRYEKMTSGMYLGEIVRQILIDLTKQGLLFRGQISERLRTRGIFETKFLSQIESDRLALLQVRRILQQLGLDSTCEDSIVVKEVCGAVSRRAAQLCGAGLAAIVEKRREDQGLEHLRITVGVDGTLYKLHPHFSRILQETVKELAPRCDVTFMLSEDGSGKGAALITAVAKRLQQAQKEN
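Incubation: 90 min at room temperature in dark / Material: recombinant HKDC1 (HK5) hexokinase enzyme, produced in-house / Quantity: enzyme 5 µg/mL final / Compound: one dose of 20 µM, 1% DMSO / Reagent: glucose and ATP substrates / Buffer or medium: Tris pH 8.0 buffer with MgCl2, Tween-20, BSA, BME / Technique: resorufin fluorescence at 613 nm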
PfGluPho conf – confirmation of Plasmodium falciparum G6PD inhibitors; 2,400 tested, 34% active; inhibition, % at 20 µM; recombinant PfGluPho, NADPH-diaphorase-resazurin fluorescence; shares compounds with PfGluPho inh;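 active = inhibition of at least 50% at 20 µM in any single replicate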;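 also: 0% = DMSO with substrate and 100% = DMSO lacking glucose-6-phosphate substrate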
Diaph ctr 10uM – diaphorase inhibition or oxidation at 10 uM NADPH. shares compounds with PfGluPho inh. diaphorase-coupled resazurin reduction, fluorescence, NADPH 10 uM. AID 504862. 820 tested, 39% active. inhibition, % at 20 µM;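 active = average inhibition reaching 50% or more with the compound at 20 µM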;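 also: resorufin red fluorescence formed as diaphorase reduces resazurin using NADPH; 0% = DMSO with enzyme and 100% = DMSO without enzyme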
Diaphorase 30uM – diaphorase inhibition or oxidation at 30 uM NADPH. AID 504863. 820 tested, 29% active. Diaphorase/resazurin coupled assay, resorufin fluorescence. inhibition, % at 20 µM. shares compounds with PfGluPho inh;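 active = inhibition averaging 50% or more, tested at 20 µM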;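 also: 0% = DMSO with enzyme and 100% = DMSO wells lacking diaphorase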
An asterisk follows results filed as active; . = no result shown.

SMILES	PfGluPho inh	Diaph inh CS	G6PDH counter	Diaph act CS	HKDC1 inh	PfGluPho conf	Diaph ctr 10uM	Diaphorase 30uM
O=C(Nc1n[nH]c(=S)s1)c1ccco1	60*	.	.	.	-3	37	.	.
Cc1ccsc1C(=O)OCC(=O)NCc1ccc2c(c1)OCO2	6	14	13	0.9	-2	.	.	.
C=CCn1nc2ccccc2c1OC	1	.	.	.	-3	.	.	.
CC(C)C(=O)Nc1cc(S(=O)(=O)N2CCOCC2)ccc1N1CCCCC1	61*	.	.	.	-10	-14	.	.
O=C(Nc1ccc([N+](=O)[O-])cc1Cl)c1cc(Cl)ccc1O	94*	.	.	.	5	51*	41	31
Nc1cc(S(=O)(=O)N2CCCCC2)ccc1N1CCCCC1	10	.	.	.	-1	.	.	.
COc1c(CC=C(C)C)cc(C2CC(=O)c3c(O)cc(O)cc3O2)cc1CC=C(C)C (centres undefined)	18	.	.	.	6	.	.	.
CC(C)Sc1nnc(NC(=O)c2ccc3c(c2)OCO3)s1	100*	.	.	.	-1	66*	59*	46
Nc1[nH]n2c(=O)cc(-c3ccccc3)nc2c1N=Nc1ccc(S(N)(=O)=O)cc1	-16	90*	12	0.1	8	.	.	.
Cc1ccc(C(=O)OCc2nc3ccsc3c(=O)[nH]2)o1	-5	.	.	.	-7	.	.	.
COc1ccc(-n2cnc(=S)[nH]c2=S)cc1	75*	.	.	.	-18	7	.	.
Cc1cc2nc(-c3ccc(SCC(=O)NC(C)C)nc3)[nH]c2cc1C	.	7	5	0.9	.	.	.	.
S=C(Nc1ccccn1)c1ccccn1	67*	7	8	0.9	4	13	.	.
O=C(Nc1cccc(Br)c1)c1cc2ccccc2o1	97*	19	4	0.8	-5	34	.	.
CC(=O)Nc1ccc(NS(=O)(=O)c2ccc3[nH]c(=O)[nH]c3c2)cc1	-10	9	10	0.9	-4	.	.	.
O=C(CN1CCC(n2nnc3ccccc32)CC1)NCc1cccs1	1	6	9	0.9	-1	.	.	.
CC(=O)N1CCN(c2ccc(NC(=O)c3ccc4c(c3)OCCO4)cc2Cl)CC1	67*	7	13	0.9	4	42	.	.
O=C(CSc1nncs1)NC(=O)NCc1ccco1	-1	11	4	0.9	14	.	.	.
Nc1cc(Cl)ccc1C(=O)OCC(=O)N1CCCCCC1	-7	.	.	.	-3	.	.	.
O=C1C=C(O)c2c(O)cc(O)c(O)c2C1=O	4	.	.	.	-1	.	.	.
N#C/C(=C\c1ccc(N2CCOCC2)o1)c1nc2ccccc2[nH]1	38	24	20	0.8	9	.	.	.
CCc1nnc(NC(=O)c2ccc(Cl)nc2)s1	78*	12	4	0.9	-2	57*	49	41
Cc1ccc2c(c1)/C(=N/OS(=O)(=O)c1ccccc1)CCS2	10	.	.	.	-1	.	.	.
CCCCOc1ccc2c(c1)C(=O)c1cc(O)ccc1-2	12	19	6	0.8	-5	.	.	.
COC(=O)c1ccccc1NC(=O)c1sc(=S)n(C)c1N	63*	12	5	0.9	-2	40	.	.
SMILES	PfGluPho inh	Diaph inh CS	G6PDH counter	Diaph act CS	HKDC1 inh	PfGluPho conf	Diaph ctr 10uM	Diaphorase 30uM
CCOC(=O)c1c(C)oc2c1c(C=NCc1ccccn1)c(O)c1ccccc12	68*	64*	-52	0.4	22	40	.	.
CCCCNc1cc(NC(C)=O)cc2cc(OC)c(OC)cc12	72*	45	34	0.6	21	43	.	.
CCn1c(=O)n(CC)c2cc(S(=O)(=O)N3CCc4ccccc43)ccc21	78*	23	-9	0.8	-10	44	.	.
CCn1c(SCC(=O)NNC(=O)c2ccc(C)cc2)nnc1-c1ccncc1	-15	.	.	.	-5	.	.	.
CC(C)(C)c1ccc(C(=O)Nc2sc3c(c2C(=O)O)CCC3)cc1	76*	48	11	0.5	23	59*	34	15
COc1ccc(-c2cn3cccc(C)c3n2)cc1F	26	17	6	0.8	-5	.	.	.
